# Experimental data published in ChEMBL document CHEMBL3745601 (Medchemcomm, 2015).
# Tests used:
# Homo sapiens = species: Homo sapiens; test: Selectivity ratio for human A3 adenosine receptor to human A2A adenosine receptor
# Adenosine receptor A2a [1] = molecular target: T1, Adenosine receptor A2a (Homo sapiens, UniProt P29274); test: Displacement of [3H]2-[p(2-carboxyethyl)phenyl-ethylamino]-5'-N-ethylcarboxamido-adenosine from human adenosine A2A receptor stably expressed in HEK293 cell membrane at 10 uM by radioligand binding assay; type: cell membranes
# T1 sequence (P29274 whole entry): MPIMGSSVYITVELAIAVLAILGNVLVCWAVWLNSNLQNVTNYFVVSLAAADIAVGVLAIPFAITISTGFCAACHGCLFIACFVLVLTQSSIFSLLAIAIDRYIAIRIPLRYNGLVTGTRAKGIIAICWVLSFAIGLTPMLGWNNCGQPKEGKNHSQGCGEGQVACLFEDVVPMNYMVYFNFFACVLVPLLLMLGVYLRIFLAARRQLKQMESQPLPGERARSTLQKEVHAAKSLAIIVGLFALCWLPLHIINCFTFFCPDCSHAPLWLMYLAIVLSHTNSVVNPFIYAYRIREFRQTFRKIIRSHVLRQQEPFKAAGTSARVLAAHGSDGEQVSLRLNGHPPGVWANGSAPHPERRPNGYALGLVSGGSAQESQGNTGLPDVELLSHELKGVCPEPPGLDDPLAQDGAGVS
# Adenosine receptor A3 [2] = molecular target: T2, Adenosine receptor A3 (Homo sapiens, UniProt P0DMS8); test: Displacement of [125I]N6-(4-amino-3-iodobenzyl)adenosine-5'-N-methyl-uronamide from human adenosine A3 receptor stably expressed in CHO cell membrane by radioligand binding assay; type: cell membranes
# T2 sequence (P0DMS8 whole entry): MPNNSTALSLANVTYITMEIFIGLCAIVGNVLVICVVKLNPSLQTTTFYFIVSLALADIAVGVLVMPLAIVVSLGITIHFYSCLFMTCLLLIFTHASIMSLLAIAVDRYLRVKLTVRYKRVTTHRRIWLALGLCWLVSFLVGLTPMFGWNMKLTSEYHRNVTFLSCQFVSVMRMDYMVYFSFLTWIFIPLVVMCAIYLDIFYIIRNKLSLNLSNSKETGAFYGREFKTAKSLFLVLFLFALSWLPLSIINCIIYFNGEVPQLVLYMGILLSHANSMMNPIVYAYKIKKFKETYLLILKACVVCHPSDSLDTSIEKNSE
# Adenosine receptor A2a [3] = molecular target: T1, Adenosine receptor A2a; test: Displacement of [3H]2-[p(2-carboxyethyl)phenyl-ethylamino]-5'-N-ethylcarboxamido-adenosine from human adenosine A2A receptor stably expressed in HEK293 cell membrane by radioligand binding assay; type: cell membranes
# [4] = molecular target: T3, Adenosine receptor A1 (Homo sapiens) (UniProt P30542); test: Displacement of [3H]N6-R-phenylisopropyladenosine from human adenosine A1 receptor stably expressed in CHO cell membrane at 10 uM by radioligand binding assay; type: cell membranes
# T3 sequence (whole entry): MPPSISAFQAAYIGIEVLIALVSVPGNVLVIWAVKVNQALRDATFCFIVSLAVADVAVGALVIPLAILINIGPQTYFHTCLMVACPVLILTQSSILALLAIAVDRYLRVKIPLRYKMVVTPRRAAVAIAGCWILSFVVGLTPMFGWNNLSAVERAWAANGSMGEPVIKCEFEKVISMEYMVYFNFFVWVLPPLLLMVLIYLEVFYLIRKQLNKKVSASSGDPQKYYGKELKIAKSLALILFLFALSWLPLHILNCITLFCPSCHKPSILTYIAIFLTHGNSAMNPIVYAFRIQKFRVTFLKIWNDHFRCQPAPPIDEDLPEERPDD
# Mus musculus [5] = test: Induction of mechano-allodynia in mouse chronic constriction injury model of neuropathic pain assessed as paw withdrawal threshold on contralateral side at 3 umol/kg, po; type: organism-based; conditions: in vivo
# Mus musculus [6] = test: Antineuropathic pain activity in mouse chronic constriction injury model of neuropathic pain assessed as reversal of reduction in paw withdrawal threshold of ipsilateral hind paw at 3 umol/kg, po dosed on day 7 after sciatic nerve ligation and measured at 1 hrs; type: functional
# Procedure, shortened: (§1)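 Paw withdrawal threshold (g) measured at 1 h or 3 h after treatment, at day 7 (D7/BL) and at D0. % effect = [PWT at post-treatment time − PWT at D7/BL] / [PWT at D0 − PWT at D7/BL] × 100. Significance set at P<0.05. Procedures otherwise follow earlier work under IASP/NIH animal welfare guidelines.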
# Mus musculus [7] = test: Antineuropathic pain activity in mouse chronic constriction injury model of neuropathic pain assessed as reversal of reduction in paw withdrawal threshold of ipsilateral hind paw at 3 umol/kg, po dosed on day 7 after sciatic nerve ligation and measured at 3 hrs; type: functional; parameters: scale not given: the % may be the effect or the level left; procedure, shortened: as §1
# PC-12 = test: Displacement of [3H]DTG from rat sigma 2 receptor in PC12 cells incubated for 2 hrs by liquid scintillation counting method; type: cell-based; conditions: dose or concentration not given here
# [8] = molecular target: Histamine H2 receptor (Homo sapiens) (UniProt P25021); test: Displacement of [3H]tiotidine from H2 histamine receptor (unknown origin) expressed in cells at 10 uM incubated for […] by scintillation counting method; type: cell-based
# Sequence of Histamine H2 receptor (Homo sapiens) (P25021 whole entry): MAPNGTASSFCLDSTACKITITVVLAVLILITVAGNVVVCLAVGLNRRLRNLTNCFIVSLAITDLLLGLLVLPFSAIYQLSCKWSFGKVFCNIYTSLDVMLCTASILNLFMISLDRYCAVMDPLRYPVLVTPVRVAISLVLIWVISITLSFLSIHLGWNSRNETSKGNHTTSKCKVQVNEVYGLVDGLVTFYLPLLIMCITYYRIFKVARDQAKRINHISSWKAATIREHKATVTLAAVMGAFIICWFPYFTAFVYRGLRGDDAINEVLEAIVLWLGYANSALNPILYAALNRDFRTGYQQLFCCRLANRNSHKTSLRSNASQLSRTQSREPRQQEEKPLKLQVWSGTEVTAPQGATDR
# Mus musculus [9] = test: Antineuropathic pain activity in mouse chronic constriction injury model of neuropathic pain assessed as reversal of reduction in paw withdrawal threshold of ipsilateral hind paw at 1 umol/kg, po dosed on day 7 after sciatic nerve ligation and measured at 1 and 3 hrs; type: functional; procedure, shortened: as §1
# [10] = molecular target: Translocator protein (Rattus norvegicus) (UniProt P16257); test: Displacement of [3H]flunitrazepam from rat brain benzodiazepine receptor TSPO incubated for […] by liquid scintillation counting method
# Sequence of Translocator protein (Rattus norvegicus) (P16257 whole entry, looked up): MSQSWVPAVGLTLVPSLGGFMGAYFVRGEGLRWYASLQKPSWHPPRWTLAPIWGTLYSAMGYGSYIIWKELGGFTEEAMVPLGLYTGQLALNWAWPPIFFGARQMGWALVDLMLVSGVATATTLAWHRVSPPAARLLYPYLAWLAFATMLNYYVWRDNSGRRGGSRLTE
# Adenosine receptor A3 [11] = molecular target: T4, Adenosine receptor A3 (Mus musculus, UniProt Q61618); test: Displacement of [125I]N6-(4-amino-3-iodobenzyl)adenosine-5'-N-methyl-uronamide from mouse adenosine A3 receptor stably expressed in CHO cell membrane by radioligand binding assay; type: cell membranes
# T4 sequence (Q61618 whole entry): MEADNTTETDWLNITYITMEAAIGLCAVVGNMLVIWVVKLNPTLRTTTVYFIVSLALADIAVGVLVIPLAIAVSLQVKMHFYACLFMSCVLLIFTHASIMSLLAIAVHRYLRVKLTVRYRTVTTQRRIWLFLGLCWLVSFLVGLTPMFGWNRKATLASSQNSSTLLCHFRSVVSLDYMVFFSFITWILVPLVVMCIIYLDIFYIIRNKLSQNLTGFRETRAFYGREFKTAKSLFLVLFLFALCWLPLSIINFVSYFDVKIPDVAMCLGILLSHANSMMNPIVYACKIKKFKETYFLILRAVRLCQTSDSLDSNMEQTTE
Structure (SMILES),inhibition (Adenosine receptor A2a [1]) [%],Ki (Adenosine receptor A3 [2]) [nM],inhibition [4] [%],Activity (Mus musculus [5]),Emax at 3 µmol/kg (Mus musculus [6]) [%],Activity (Mus musculus [7]) [%],also measured
"CNC(=O)[C@@]12CC1[C@@H](n1cnc3c(NC)nc(C#Cc4ccccc4)nc31)[C@H](O)[C@@H]2O (single isomer, unassigned)",,,,,,,Selectivity ratio (Homo sapiens): > 3000
CCNc1nc(I)nc2c1ncn2[C@H]1[C@H](O)[C@H](O)[C@]2(C(=O)NC)C[C@H]12,11,1.22,,,,,
CNC(=O)[C@@]12C[C@@H]1[C@@H](n1cnc3c(NC4CCC4)nc(I)nc31)[C@H](O)[C@@H]2O,,1.53,,,,,Ki (Adenosine receptor A2a [3]): > 10000 nM
CNC(=O)[C@@]12C[C@@H]1[C@@H](n1cnc3c(NC)nc(-n4cc(-c5cnn(C)c5)nn4)nc31)[C@H](O)[C@@H]2O,1,2.16,2,Non-toxic,82.5,19.1,
CNC(=O)[C@@]12C[C@@H]1[C@@H](n1cnc3c(NC)nc(-n4cc(-c5ccc(F)c(F)c5)nn4)nc31)[C@H](O)[C@@H]2O,39,1.06,,Non-toxic,75.2,27,
CNC(=O)[C@@]12C[C@@H]1[C@@H](n1cnc3c(NC)nc(-n4cc(-c5ccco5)nn4)nc31)[C@H](O)[C@@H]2O,51,0.96,,Non-toxic,65.3,21.1,inhibition (PC-12): 50%; inhibition [8]: 50%
CNC(=O)[C@@]12C[C@@H]1[C@@H](n1cnc3c(NCc4cccc(Cl)c4)nc(-n4cc(-c5ccc(Cl)s5)nn4)nc31)[C@H](O)[C@@H]2O,,9.02,,Non-toxic,94.7,91,inhibition in vivo at 1 µmol/kg (Mus musculus [9]): 70%
CNC(=O)[C@@]12C[C@@H]1[C@@H](n1cnc3c(NC)nc(-n4cc(-c5cnccn5)nn4)nc31)[C@H](O)[C@@H]2O,8,2.21,25,Non-toxic,76.6,26.6,
CNC(=O)[C@@]12C[C@@H]1[C@@H](n1cnc3c(NC)nc(-n4cc(-c5cc6ccccc6o5)nn4)nc31)[C@H](O)[C@@H]2O,40,1.25,12,Non-toxic,74,22.3,
CNC(=O)[C@@]12C[C@@H]1[C@@H](n1cnc3c(NC)nc(-n4cc(-c5ccccc5)nn4)nc31)[C@H](O)[C@@H]2O,35,0.96,,Non-toxic,77.4,27.5,
CNC(=O)[C@@]12C[C@@H]1[C@@H](n1cnc3c(NCCc4ccccc4)nc(-n4cc(-c5ccc(Cl)s5)nn4)nc31)[C@H](O)[C@@H]2O,,6.66,58,Non-toxic,94.1,82.9,
CNC(=O)[C@@]12C[C@@H]1[C@@H](n1cnc3c(NC4CCC4)nc(N=[N+]=[N-])nc31)[C@H](O)[C@@H]2O,46,0.85,,,,,
CNC(=O)[C@@]12C[C@@H]1[C@@H](n1cnc3c(NC)nc(-n4cc(-c5ccc(Br)s5)nn4)nc31)[C@H](O)[C@@H]2O,7,0.58,,Non-toxic,69.1,13.5,
CNC(=O)[C@@]12C[C@@H]1[C@@H](n1cnc3c(NC)nc(-n4cc(-c5ccc(Cl)s5)nn4)nc31)[C@H](O)[C@@H]2O,34,0.73,27,Non-toxic,66.8,8.4,inhibition (PC-12): 62%; inhibition [10]: 54%
CNC(=O)[C@@]12C[C@@H]1[C@@H](n1cnc3c(NC)nc(-n4cc(-c5ccccc5Cl)nn4)nc31)[C@H](O)[C@@H]2O,31,0.95,,Non-toxic,69.1,7.9,
CNC(=O)[C@@]12C[C@@H]1[C@@H](n1cnc3c(NC4CCC4)nc(-n4cc(-c5ccc(Cl)s5)nn4)nc31)[C@H](O)[C@@H]2O,,7.05,,Non-toxic,90.7,85.2,
CCNc1nc(-n2cc(-c3ccc(Cl)s3)nn2)nc2c1ncn2[C@H]1[C@H](O)[C@H](O)[C@]2(C(=O)NC)C[C@H]12,32,1.22,,Non-toxic,84.9,17.9,
CNC(=O)[C@@]12C[C@@H]1[C@@H](n1cnc3c(NCCc4ccccc4)nc(N=[N+]=[N-])nc31)[C@H](O)[C@@H]2O,,0.85,93,,,,Ki (Adenosine receptor A2a [3]): 1110 nM
CNC(=O)[C@@]12C[C@@H]1[C@@H](n1cnc3c(NC)nc(-n4cc(-c5ccccn5)nn4)nc31)[C@H](O)[C@@H]2O,26,1.84,29,Non-toxic,60.9,21.1,
CNC(=O)[C@@]12C[C@@H]1[C@@H](n1cnc3c(NC)nc(N=[N+]=[N-])nc31)[C@H](O)[C@@H]2O,1,0.54,,,,,
CNC(=O)[C@@]12C[C@@H]1[C@@H](n1cnc3c(NCc4cccc(Cl)c4)nc(N=[N+]=[N-])nc31)[C@H](O)[C@@H]2O,,1.08,,,,,Ki (Adenosine receptor A2a [3]): 2770 nM
CCNc1nc(N=[N+]=[N-])nc2c1ncn2[C@H]1[C@H](O)[C@H](O)[C@]2(C(=O)NC)C[C@H]12,11,0.69,,,,,
CNC(=O)[C@@]12C[C@@H]1[C@@H](n1cnc3c(NCCc4ccccc4)nc(I)nc31)[C@H](O)[C@@H]2O,42,0.91,68,,,,
CNC(=O)[C@@]12C[C@@H]1[C@@H](n1cnc3c(NC)nc(-n4cc(-c5ncccn5)nn4)nc31)[C@H](O)[C@@H]2O,27,3.48,14,Non-toxic,92.7,36.2,Ki (Adenosine receptor A3 [11]): 334 nM
